Blank lines part the entries; values can stand above or below the molecule they belong to.
Tests used:
Format in all cases: organism-based
[1] = target: T1, Angiotensin-converting enzyme (Rattus norvegicus) (UniProt P47820); assay: Compound was tested for plasma inhibition of Angiotensin I converting enzyme activity in the conscious rat. Expressed as Inhibition of AI pressor response at 2 hr at a dose of 12.4 mg/kg po; design: dose 12.4 mg/kg
T1 sequence (whole entry): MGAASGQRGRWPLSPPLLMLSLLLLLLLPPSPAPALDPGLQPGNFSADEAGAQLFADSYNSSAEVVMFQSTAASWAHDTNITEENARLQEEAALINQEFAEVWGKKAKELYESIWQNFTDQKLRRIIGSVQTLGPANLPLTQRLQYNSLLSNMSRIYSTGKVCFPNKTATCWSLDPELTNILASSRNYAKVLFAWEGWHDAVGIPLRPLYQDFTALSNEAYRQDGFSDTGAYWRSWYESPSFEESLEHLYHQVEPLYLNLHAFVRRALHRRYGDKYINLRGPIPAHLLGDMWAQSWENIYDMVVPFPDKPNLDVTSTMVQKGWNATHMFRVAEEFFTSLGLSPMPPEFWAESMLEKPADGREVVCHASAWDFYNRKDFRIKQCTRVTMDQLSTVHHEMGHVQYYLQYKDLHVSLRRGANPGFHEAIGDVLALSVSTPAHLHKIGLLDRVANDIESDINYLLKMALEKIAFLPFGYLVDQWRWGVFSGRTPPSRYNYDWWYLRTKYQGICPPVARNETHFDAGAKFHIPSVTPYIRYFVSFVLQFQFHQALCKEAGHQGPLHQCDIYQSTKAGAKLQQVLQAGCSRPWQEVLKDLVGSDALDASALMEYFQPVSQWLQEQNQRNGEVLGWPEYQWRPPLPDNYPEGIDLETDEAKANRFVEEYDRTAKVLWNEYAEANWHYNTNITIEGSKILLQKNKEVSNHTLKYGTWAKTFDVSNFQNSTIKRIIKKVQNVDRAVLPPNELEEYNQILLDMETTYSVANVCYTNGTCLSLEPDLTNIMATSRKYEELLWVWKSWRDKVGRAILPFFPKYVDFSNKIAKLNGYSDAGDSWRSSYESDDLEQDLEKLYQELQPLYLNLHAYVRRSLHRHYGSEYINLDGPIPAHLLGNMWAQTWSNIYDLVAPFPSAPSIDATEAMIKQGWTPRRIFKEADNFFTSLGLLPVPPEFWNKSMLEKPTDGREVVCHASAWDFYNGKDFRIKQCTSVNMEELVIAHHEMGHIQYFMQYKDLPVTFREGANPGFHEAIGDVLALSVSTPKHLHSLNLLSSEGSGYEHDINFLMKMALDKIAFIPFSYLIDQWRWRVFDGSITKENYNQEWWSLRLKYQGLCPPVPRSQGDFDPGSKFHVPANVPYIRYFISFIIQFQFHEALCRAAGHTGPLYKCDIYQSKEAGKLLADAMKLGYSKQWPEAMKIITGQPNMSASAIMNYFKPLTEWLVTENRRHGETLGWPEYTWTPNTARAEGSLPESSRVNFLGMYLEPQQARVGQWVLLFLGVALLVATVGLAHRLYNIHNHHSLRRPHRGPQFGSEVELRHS
Outline: (§1)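 Male conscious normotensive Sprague-Dawley rats (275-390 g), given femoral arterial and venous catheters under methohexital sodium (75 mg/kg ip) anesthesia. Next day, pressor responses to three angiotensin-I challenges (300 ng/kg iv) recorded by direct arterial pressure. Compound then dosed orally, and AI challenge repeated at set times. Each post-dose response compared with the mean of the three baseline responses, giving % inhibition.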

[2] = target: T1, Angiotensin-converting enzyme (Rattus norvegicus); assay: Compound was tested for plasma inhibition of ACE activity in the conscious rat. Expressed as Inhibition of AI pressor response at 1 hr at a dose of 12.4 mg/kg po; design: dose 12.4 mg/kg; outline: as §1
[3] = target: T1, Angiotensin-converting enzyme (Rattus norvegicus); assay: Compound was tested for plasma inhibition of Angiotensin I converting enzyme activity in the conscious rat. Expressed as Inhibition of AI pressor response at 4 hr at a dose of 12.4 mg/kg po; design: dose 12.4 mg/kg; outline: as §1
[4] = target: T1, Angiotensin-converting enzyme (Rattus norvegicus); assay: Compound was tested for plasma inhibition of Angiotensin I converting enzyme activity in the conscious rat. Expressed as Inhibition of AI pressor response at 6 hr at a dose of 12.4 mg/kg po; design: dose 12.4 mg/kg
Outline: (§2)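 Male conscious normotensive Sprague-Dawley rats (275-390 g), prepared under methohexital sodium (75 mg/kg ip) with femoral arterial and venous catheters. The next day, pressor responses to three angiotensin-I challenges (300 ng/kg iv) were recorded. Compound was then given orally and angiotensin-I challenges were repeated at set times. Percent inhibition is relative to the mean of the three baseline responses.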

[5] = target: T1, Angiotensin-converting enzyme (Rattus norvegicus); assay: Compound was tested for plasma inhibition of Angiotensin I converting enzyme activity in the conscious rat. Expressed as Inhibition of AI pressor response at 2 hr at a dose of 13 mg/kg po; design: dose 13 mg/kg
Outline: (§3)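 Male conscious normotensive Sprague-Dawley rats (275-390 g), fitted under methohexital (75 mg/kg ip) with femoral arterial and venous catheters for direct blood pressure. Next day, pressor responses to three angiotensin-I challenges (300 ng/kg iv) were recorded. Compound was then given po and AI challenge repeated at scheduled times. Each post-dose response was compared with the mean of the three initial responses.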

[6] = target: T1, Angiotensin-converting enzyme (Rattus norvegicus); assay: Compound was tested for plasma inhibition of Angiotensin I converting enzyme activity in the conscious rat. Expressed as Inhibition of AI pressor response at 6 hr at a dose of 13 mg/kg po; design: dose 13 mg/kg; outline: as §3
[7] = target: T1, Angiotensin-converting enzyme (Rattus norvegicus); assay: Compound was tested for plasma inhibition of Angiotensin I converting enzyme activity in the conscious rat. Expressed as Inhibition of AI pressor response at 1 hr at a dose of 13 mg/kg po; design: dose 13 mg/kg; outline: as §3
[8] = target: T1, Angiotensin-converting enzyme (Rattus norvegicus); assay: Compound was tested for plasma inhibition of Angiotensin I converting enzyme activity in the conscious rat. Expressed as Inhibition of AI pressor response at 4 hr at a dose of 13 mg/kg po; design: dose 13 mg/kg; outline: as §3
[9] = target: T1, Angiotensin-converting enzyme (Rattus norvegicus); assay: Compound was tested for plasma inhibition of Angiotensin I converting enzyme activity in the conscious rat. Expressed as Inhibition of AI pressor response at 2 hr at a dose of 13.8 mg/kg po; design: dose 13.8 mg/kg; outline: as §1
[10] = target: T1, Angiotensin-converting enzyme (Rattus norvegicus); assay: Compound was tested for plasma inhibition of Angiotensin I converting enzyme activity in the conscious rat. Expressed as Inhibition of AI pressor response at 1 hr at a dose of 13.8 mg/kg po; design: dose 13.8 mg/kg; outline: as §1
[11] = target: T1, Angiotensin-converting enzyme (Rattus norvegicus); assay: Compound was tested for plasma inhibition of Angiotensin I converting enzyme activity in the conscious rat. Expressed as Inhibition of AI pressor response at 4 hr at a dose of 13.8 mg/kg po; design: dose 13.8 mg/kg; outline: as §2
[12] = target: T1, Angiotensin-converting enzyme (Rattus norvegicus); assay: Compound was tested for plasma inhibition of Angiotensin I converting enzyme activity in the conscious rat. Expressed as Inhibition of AI pressor response at 6 hr at a dose of 13.8 mg/kg po; design: dose 13.8 mg/kg; outline: as §2
[13] = target: T1, Angiotensin-converting enzyme (Rattus norvegicus); assay: Compound was tested for plasma inhibition of Angiotensin I converting enzyme activity in the conscious rat. Expressed as Inhibition of AI pressor response at 1 hr at a dose of 14.1 mg/kg po; design: dose 14.1 mg/kg; outline: as §1
[14] = target: T1, Angiotensin-converting enzyme (Rattus norvegicus); assay: Compound was tested for plasma inhibition of Angiotensin I converting enzyme activity in the conscious rat. Expressed as Inhibition of AI pressor response at 2 hr at a dose of 14.1 mg/kg po; design: dose 14.1 mg/kg; outline: as §1
[15] = target: T1, Angiotensin-converting enzyme (Rattus norvegicus); assay: Compound was tested for plasma inhibition of Angiotensin I converting enzyme activity in the conscious rat. Expressed as Inhibition of AI pressor response at 1 hr at a dose of 13.3 mg/kg po; design: dose 13.3 mg/kg; outline: as §1
[16] = target: T1, Angiotensin-converting enzyme (Rattus norvegicus); assay: Compound was tested for plasma inhibition of Angiotensin I converting enzyme activity in the conscious rat. Expressed as Inhibition of AI pressor response at 4 hr at a dose of 13.3 mg/kg po; design: dose 13.3 mg/kg; outline: as §2
[17] = target: T1, Angiotensin-converting enzyme (Rattus norvegicus); assay: Compound was tested for plasma inhibition of Angiotensin I converting enzyme activity in the conscious rat. Expressed as Inhibition of AI pressor response at 6 hr at a dose of 13.3 mg/kg po; design: dose 13.3 mg/kg; outline: as §2
[18] = target: T1, Angiotensin-converting enzyme (Rattus norvegicus); assay: Compound was tested for plasma inhibition of Angiotensin I converting enzyme activity in the conscious rat. Expressed as Inhibition of AI pressor response at 2 hr at a dose of 13.3 mg/kg po; design: dose 13.3 mg/kg; outline: as §1

Compound: CCOC(=O)[C@H](Cc1ccc(O)cc1)NC(=O)C1(NC(=O)[C@H](SC(=O)C2CCCC2)C(C)C)CCCC1
inhibition [5]: 33% | inhibition [6]: 38% | inhibition [7]: 34% | inhibition [8]: 55%

Compound: CCOC(=O)[C@H](Cc1ccc(O)cc1)NC(=O)C1(NC(=O)[C@H](SC(=O)CN2CCOCC2)C(C)C)CCCC1
inhibition [9]: 60% | inhibition [10]: 54% | inhibition [11]: 40% | inhibition [12]: 28%

Next, values leading:

inhibition [1]: 76% | inhibition [2]: 88% | inhibition [3]: 73% | inhibition [4]: 70%
Compound: CCOC(=O)[C@H](Cc1ccc(OCC)cc1)NC(=O)C1(NC(=O)[C@H](SC(C)=O)C(C)C)CCCC1

inhibition [13]: -3% | inhibition [14]: 8%
Compound: CCCCOC(=O)[C@H](Cc1ccc(O)cc1)NC(=O)C1(NC(=O)[C@H](SC(=O)C2CCCCC2)C(C)C)CCCC1

inhibition [15]: 10% | inhibition [16]: 8% | inhibition [17]: 12% | inhibition [18]: 11%
Compound: CCOC(=O)[C@H](Cc1ccc(O)cc1)NC(=O)C1(NC(=O)[C@H](SC(=O)c2ccccn2)C(C)C)CCCC1
